The full list was thinned out, with hits kept by preference.
Biofilm kill mix = mixtures killing C. albicans biofilm; C. albicans biofilm persisters + clotrimazole, fluorescence viability; primary screen in compound mixtures of four per well; inhibition, % at 7.6 µM; 120,000 tested, 0.02% active;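 active = inhibition above 30.3% in the primary screen of four-compound pools, then above 30% when the compound was retested; inconclusive = passed the primary limit but could not be retested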;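 note: compounds exposed to preformed 24 h biofilms for 48 h; 0% = untreated biofilm control and 100% = clotrimazole plus chlorhexidine kill blank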
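Test system: C. albicans biofilms. Buffer or medium: RPMI/MOPS medium, pH 7.0. Timing: 48 h compound exposure at 37 °C. Technique: Alamar Blue fluorescence. Evaluation: percent inhibition of biofilm viability.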
Pf gametocyte = P. falciparum stage V gametocyte viability inhibition; P. falciparum stage V gametocytes, ATP luminescence, 24 h; inhibition, % at 10.9 µM; 150,000 tested, 0.065% active; AID 743093;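 active = inhibition above the mean plus 3 SD of compounds within the control limits, set per campaign, cut at about 38% in these data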;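 note: 0% = DMSO wells and 100% = medium only without gametocytes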
ROMK primary = modulators of human ROMK potassium channel | P48048 | Tet-inducible ROMK, thallium flux fluorescence; actives lie on both sides | B-score at 10 µM | 130,000 tested, 2% active;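 active = signal ratio slope over the read window, or its plate-corrected B-score, at least 3 SD from the plate mean, either direction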;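 note: B-score of the F/F0 ratio slope over 7 to 12 s after thallium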
Target sequence (P48048 whole entry, looked up): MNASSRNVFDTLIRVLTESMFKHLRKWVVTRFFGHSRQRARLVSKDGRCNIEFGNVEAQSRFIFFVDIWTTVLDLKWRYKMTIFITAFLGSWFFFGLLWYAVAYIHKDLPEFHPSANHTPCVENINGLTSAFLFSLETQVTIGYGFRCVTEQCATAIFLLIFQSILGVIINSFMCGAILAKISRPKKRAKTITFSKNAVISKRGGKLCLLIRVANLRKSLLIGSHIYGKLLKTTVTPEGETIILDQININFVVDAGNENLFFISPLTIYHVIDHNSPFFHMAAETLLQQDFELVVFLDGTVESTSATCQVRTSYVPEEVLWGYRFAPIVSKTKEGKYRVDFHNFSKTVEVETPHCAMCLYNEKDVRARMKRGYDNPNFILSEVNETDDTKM
ROMK retest = confirmation of human ROMK potassium channel modulators; ROMK thallium flux, fluorescence ratio; hits give low values; normalized thallium flux (F/F0 slope) at 10 µM; 3,000 tested, 54% active; shares compounds with ROMK primary;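 active = Flux at 10 µM at least 3 SD below or above vehicle control mean in one or both replicates; inconclusive = no clear call, values can overlap the other calls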
* hit, by the source's call; ? = inconclusive; . = not tested or not shown.

SMILES	Biofilm kill mix	Pf gametocyte	ROMK primary	ROMK retest
NC(=O)COc1ccc(NC(=O)CC23CC4CC(CC(C4)C2)C3)cc1	.	-14	.	.
Cn1c(CNc2nc(-c3ccccc3)cs2)nnc1SCC(=O)OC1CCCCC1	.	22	-2.2	.
COc1ccc(CN(C(=O)COc2ccccc2)c2ccccc2C(=O)O)cc1	20	28	.	.
CC(C)(C)c1cc(NCc2ccccn2)n2ncc(-c3ccccc3)c2n1	13	-3	0.35	.
Cc1ccc(S(=O)(=O)c2c(COC(=O)c3ccc(Cl)cc3)c(-c3ccccc3)nn2C)cc1	.	.	0.92	.
CCOCCCNC(=O)Cc1ccc(OC)c(OC)c1	.	.	.	0.083
Cc1cc(-c2nnc(CCC(=O)N(CC3CCC3)CC3CCCO3)o2)no1 (stereo not drawn)	14	6	-0.059	.
O=S(=O)(Nc1nc2ccccc2nc1-[n+]1cccc(N=C([O-])c2ccccc2Cl)c1)c1ccccc1	13	.	.	0.053*
Cc1nnc(SCc2cccc([N+](=O)[O-])c2)[nH]c1=O	12	7	.	.
CN(NC1OC(=O)c2ccccc21)c1ccc(C(F)(F)F)cc1[N+](=O)[O-] (stereo not drawn)	13	-2	.	.
CCOc1ccc(NC(=O)N[C@@H](CCSC)C(=O)OC)cc1	.	.	2.4*	?
O=C(O)c1c2c(nc3ccc(S(=O)(=O)N4CCC(C(=O)NC5CCCCCC5)CC4)cc13)CCCC2	14	14	0.89	.
COC(C[C@H]1O[C@H]1[C@@H](O)[C@H](C)OCc1ccccc1)OC	15	.	.	.
CC(C)Sc1n[nH]c(=O)n1-c1cccc(C(F)(F)F)c1	11	2	.	.
CN(C)C1=NCCN1CC1CCCC1	.	3	.	.
Cc1ccc2c(c1)[C@@H]1[C@H](CO2)[C@H](c2ccccc2)[C@@]2(C)C(=O)N[C@H](C)C(=O)N12	.	13	.	.
COc1ccccc1OCC(=O)N(Cc1nc(-c2ccccc2)no1)C1CCCCC1	.	-42	.	0.079
COc1cccc(N2[C@@H](CC(C)=O)c3ccc(/C=C/C(C)=O)cc3S2(=O)=O)c1	.	1	.	.
CC(=O)NC(=S)Nc1ccc(NC(=O)c2cccnc2Cl)cc1	23	4	.	.
CCCCOc1ccc(CSC(CC(=O)O)C(=O)O)cc1 (stereo not drawn)	.	.	1.2	.
OCC1(Cc2ccccc2)CCCN(Cc2ccn[nH]2)C1 (stereo not drawn)	9	1	0.63	.
NCCOc1ccc(C23CC4CC(CC(C4)C2)C3)cc1	10	-9	-2.9*	0.063*
Clc1ccc(-c2ccc(/C=N/Nc3cc(N4CCOCC4)nc(N4CCOCC4)n3)o2)cc1	14	.	-4*	0.058*
Cc1ccc(NC(=S)NCc2ccc(Cl)cc2)c(C)c1	.	-21	.	.
Cc1ccc(-c2nnc(CSc3nnc(COc4ccccc4)n3-c3ccc(C)cc3)o2)cc1	.	.	-0.71	.
SMILES	Biofilm kill mix	Pf gametocyte	ROMK primary	ROMK retest
CCn1cc(C(=O)N2CCN(c3ccc(F)cc3)CC2)c2cc(OC)c(OC)cc2c1=O	18	-10	-0.32	0.078
COC(=O)C1=C(C)N(CC2CC2)C(=O)N[C@H]1c1ccccc1	.	4	.	.
COc1cccc(CNCCc2c[nH]c3ccccc23)c1OCc1ccccc1	-3	17	.	0.059*
COc1cc(C2CC(=O)c3cnc(N)nc3C2)cc(OC)c1OC (stereo not drawn)	.	-4	3.9*	0.072
O=C(Nc1nc2ccccc2[nH]1)c1cc2ccccc2o1	19	1	-1.6	.
O=C(NCc1cccnc1)/C(=C\c1ccc(-c2ccc(Cl)c(Cl)c2)o1)S(=O)(=O)c1ccccc1	21	15	-5.1*	0.056*
CCn1c(=O)c([N+](=O)[O-])c(NCCN(C)C)c2ccccc21	19	-15	0.079	.
Cc1ccc(NC(=O)C(Nc2cccc(C)c2)c2ccccc2)cc1 (stereo not drawn)	15	0	0.69	.
O=C(c1ccco1)N1CCN(c2ncnc3c2nnn3Cc2ccccc2Cl)CC1	3	.	-5.1*	0.07
O=C(N/N=C/C=C/c1ccccc1)c1n[nH]c2c1CCC2	.	.	4*	0.09
O=C(N/N=C/C1CC2CCC1C2)c1ccc2c(c1)OCO2 (stereo not drawn)	15	-3	1.6	.
O=C(CN1C(=O)NC2(CCCC2)C1=O)N1CCc2ccccc2C1	4	-4	2.2*	0.087
O=C1CSC(c2cn(-c3ccccc3)nc2-c2cc3ccccc3o2)N1Cc1ccccc1 (stereo not drawn)	.	.	0.21	.
CCN1CCN(C(=O)CN2C(=O)c3cccc4cccc2c34)CC1	9	-3	-0.047	.
CCOc1ccc(/C=C/C(=O)c2c(O)c3ccccc3oc2=O)cc1	.	.	.	0.063*
CCC1CCCCN1C(=O)COc1ccc(F)cc1 (stereo not drawn)	16	.	-0.97	.
O=C(NC1CCCC1)c1ncn[nH]1	13	2	0.61	.
CCOc1ccc(C(C)=O)cc1CSC(=N)N	15	.	-0.49	.
COc1cc(/C=C2\SC(=O)N(c3ccccc3Cl)C2=O)cc([N+](=O)[O-])c1O	35	14	-0.59	.
CN(C)/C=N/c1c(C#N)cnn1-c1ccccc1	.	-32	0.082	.
